According to ChEMBL document CHEMBL1123186, “Enzymatic phosphorylation of the antiherpetic agent 9-[(2,3-dihydroxy-1-propoxy)methyl]guanine” (1986):
Values after ≈ are worked out from the molar mass of the structure shown.

What was measured:
Format in all cases: functional
[1] = test system: Human alphaherpesvirus 1; experiment: Compound was tested for the inhibition of HSV-1 polymerase; design: concentration or dose not given beside the values
In short: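 Analog first phosphorylated 3 h at 37 °C with HSV1 TK, GMP kinase, creatine kinase/phosphocreatine, 5 mM ATP and HSV1-infected HeLa crude extract; 20 µL aliquots added to 100 µL polymerase mix with 50 mM Tris pH 8, 5 mM MgCl2, activated salmon sperm DNA, 0.05 mM each dNTP ([3H]dTTP), 0.1 M (NH4)2SO4, and infected-HeLa extract or purified HSV1 polymerase; 1 h 37 °C; TCA-precipitable counts.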

[2] = target: T1, DNA polymerase alpha catalytic subunit (Homo sapiens) (UniProt P09884); experiment: Compound was tested for the inhibition of HeLa DNA polymerase; conditions: concentration not given here
T1 sequence (whole entry): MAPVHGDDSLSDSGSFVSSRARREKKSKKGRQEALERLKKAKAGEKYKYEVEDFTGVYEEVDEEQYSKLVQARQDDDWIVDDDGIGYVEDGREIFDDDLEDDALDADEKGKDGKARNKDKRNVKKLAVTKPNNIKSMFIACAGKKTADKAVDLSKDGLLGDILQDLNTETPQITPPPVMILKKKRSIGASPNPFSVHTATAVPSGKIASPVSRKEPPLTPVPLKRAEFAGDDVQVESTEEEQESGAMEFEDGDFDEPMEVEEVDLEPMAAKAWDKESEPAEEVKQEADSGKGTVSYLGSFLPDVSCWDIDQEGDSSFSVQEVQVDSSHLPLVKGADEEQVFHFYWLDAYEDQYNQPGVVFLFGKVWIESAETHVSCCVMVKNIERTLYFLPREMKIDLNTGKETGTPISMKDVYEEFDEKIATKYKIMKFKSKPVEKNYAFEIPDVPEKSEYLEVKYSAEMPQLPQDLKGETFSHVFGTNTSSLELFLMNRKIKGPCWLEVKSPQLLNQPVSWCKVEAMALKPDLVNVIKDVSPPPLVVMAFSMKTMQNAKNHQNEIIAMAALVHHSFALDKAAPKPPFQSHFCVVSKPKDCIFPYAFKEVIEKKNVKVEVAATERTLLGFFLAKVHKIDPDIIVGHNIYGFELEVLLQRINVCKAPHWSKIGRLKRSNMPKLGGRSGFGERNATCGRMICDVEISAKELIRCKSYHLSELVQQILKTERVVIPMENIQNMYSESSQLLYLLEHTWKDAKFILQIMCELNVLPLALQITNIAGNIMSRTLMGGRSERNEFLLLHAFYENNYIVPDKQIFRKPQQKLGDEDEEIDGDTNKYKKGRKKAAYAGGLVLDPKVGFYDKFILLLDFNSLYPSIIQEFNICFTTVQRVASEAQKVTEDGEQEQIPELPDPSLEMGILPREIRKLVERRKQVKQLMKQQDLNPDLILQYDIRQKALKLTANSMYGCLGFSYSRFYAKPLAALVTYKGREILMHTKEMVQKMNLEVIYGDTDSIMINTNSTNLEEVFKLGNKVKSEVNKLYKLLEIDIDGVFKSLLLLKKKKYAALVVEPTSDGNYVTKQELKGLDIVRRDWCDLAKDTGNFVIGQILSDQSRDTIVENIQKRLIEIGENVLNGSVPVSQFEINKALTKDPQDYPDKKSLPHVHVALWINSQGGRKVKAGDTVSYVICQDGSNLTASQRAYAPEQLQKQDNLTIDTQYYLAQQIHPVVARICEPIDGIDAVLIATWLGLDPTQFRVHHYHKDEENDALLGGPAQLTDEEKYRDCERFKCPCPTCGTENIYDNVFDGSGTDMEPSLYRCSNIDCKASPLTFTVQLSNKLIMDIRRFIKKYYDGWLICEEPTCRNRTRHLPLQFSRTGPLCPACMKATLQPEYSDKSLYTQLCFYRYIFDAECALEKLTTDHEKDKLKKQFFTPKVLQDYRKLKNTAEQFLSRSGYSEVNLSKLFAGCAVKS
In short: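 Cellular polymerase taken from crude HSV1-infected HeLa extract, assayed without (NH4)2SO4. Inhibitor came as 20 µL of a 3-h, 37 °C enzymatic phosphorylation mixture, in 50 mM Tris pH 8 with 5 mM MgCl2, activated salmon sperm DNA and 0.05 mM each dNTP ([3H]dTTP). Incubation 1 h at 37 °C, then TCA-insoluble radioactivity counted.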

[3] = test system: Human alphaherpesvirus 1; experiment: Phosphorylation by HSV-1 thymidine kinase
In short: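 Affinity-purified HSV1 TK (1 unit) from infected HeLa cells, 37 °C for 1 h, with 40 µg nucleoside in 50% Me2SO. Buffer: 50 mM Tris pH 7.5, 5 mM MgCl2, 5 mM ATP, 2 mM DTT, 2.5 mM NaF, 15 mM phosphocreatine, creatine kinase and BSA. Nucleoside and phosphates separated by anion-exchange HPLC (KH2PO4 gradient, pH 3.0) and quantified from peak areas.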

[4] = test system: MRC5; experiment: Compound was tested for 50% inhibition of HSV-1 induced cytopathic effect in MRC-5 cells; Not active; conditions: Homo sapiens, read-out: ED50 (the source's name)
[5] = test system: MRC5; experiment: Compound was tested for 50% inhibition of HSV-1 induced cytopathic effect in MRC-5 cells; conditions: Homo sapiens, read-out: ED50 (the source's name)
[6] = test system: MRC5; experiment: Compound was tested for 50% inhibition of HSV-1 induced cytopathic effect in MRC-5 cells; 3-6; conditions: Homo sapiens, read-out: ED50 (the source's name)

inhibition [2] [%] | Structure (SMILES) | Inhibition [1] [%] | Phosphorylation [3] [%] | other results
 | Nc1nc(O)c2ncn(COCC(O)CO)c2n1 (single isomer, unassigned; form 1) [listing 1 of 2 here] | 54 |  | 
6 | Nc1nc(O)c2ncn(COCC(O)CO)c2n1 (centres undefined) [listing 1 of 2 here] |  |  | 
 | Nc1nc(O)c2ncn(COCC(O)CO)c2n1 (single isomer, unassigned; form 2) | 14 |  | 
10 | Nc1nc(O)c2ncn(COCC(O)CO)c2n1 (single isomer, unassigned; form 1) [listing 2 of 2 here] |  |  | 
17 | Nc1nc2c(ncn2COC(CO)CO)c(=O)[nH]1 [GANCICLOVIR] | 60 |  | 
 | Nc1nc(O)c2ncn(COCC(O)CF)c2n1 (centres undefined) |  | 4 | EC50 [4]: > 100 µg/mL
 | CC(O)COCn1cnc2c(O)nc(N)nc21 (centres undefined) |  | 5 | EC50 [5]: 100 µg/mL (≈ 418 µM)
 | Nc1nc(O)c2ncn(COCC(F)CO)c2n1 (centres undefined) |  | 42 | EC50 [5]: 25 µg/mL (≈ 97.2 µM)
37 | Nc1nc2c(ncn2COCCO)c(=O)[nH]1 [ACYCLOVIR] | 86 |  | 
 | Nc1nc(O)c2ncn(COCC(O)CO)c2n1 (centres undefined) [listing 2 of 2 here] | 36 | 59 | EC50 [6]: 3 µg/mL (≈ 11.8 µM)
 | Nc1nc(O)c2ncn(COCCCO)c2n1 |  | 88 | EC50 [5]: 50 µg/mL (≈ 209 µM)
